Source: ChEMBL document CHEMBL1287725, “N-(8-(3-ethynylphenoxy)octyl-1-deoxynojirimycin suppresses growth and migration of human lung cancer cells” (Bioorg Med Chem Lett, 2010)
Active and inactive are the calls of the source. No cut-off for these calls is given here.

Columns and labels:
A549 [1] = assay: Cell cycle arrest in human A549 cells assessed as accumulation at G1 phase at 50 uM after 24 hrs using propidium iodide staining by flow cytometry relative to control; assay type: functional
Summary of the method: (§1)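 A549 cells were seeded overnight in F12K/10% FBS, then treated 24 h. They were harvested with trypsin-EDTA, fixed in 70% ethanol at −20 °C for at least 2 h, and treated with RNase A 200 µg/ml at 25 °C for 30 min. Staining was with propidium iodide 50 µg/ml for 30 min at 4 °C. 10,000 nuclei per sample were scored by flow cytometry for G1, S and G2/M percentages. Triplicate, repeated three times.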

A549 [2] = assay: Antiproliferative activity against human A549 cells after 72 hrs by MTT assay; assay type: functional, cell-based; conditions: A549, 72 h
Summary of the method: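 A549 cells (2.5 x 10^3/well) in F12K with 10% FBS, seeded overnight, then exposed to a range of doses for 72 h. MTT was added to a final 0.5 mg/ml for 3 h. Formazan was dissolved in DMSO and absorbance read. Triplicates, three experiments; IC50 given as mean of three experiments.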

A549 [3] = assay: Induction of apoptosis in human A549 cells assessed as increased mitochondrial membrane depolarization at 100 uM after 48 hrs using JC-1 dye by flow cytometry; assay type: functional, cell-based
Summary of the method: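 After 48 h exposure, A549 cells were harvested and stained with JC-1. The red-to-green fluorescence shift (green/red ratio) was measured by flow cytometry as mitochondrial depolarisation. Mean ± SD, n=3.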

A549 [4] = assay: Inhibition of human A549 cell migration assessed as disruption of actin assembly at 100 uM after 24 hrs by TRITC-phalloidin staining; assay type: functional, cell-based
Summary of the method: (§2)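 A549 cells on glass coverslips were seeded overnight, then exposed 24 h. They were fixed with 4% paraformaldehyde, permeabilised with 0.1% Triton X-100, blocked with 1% BSA, and stained 60 min with TRITC-phalloidin for F-actin. Stress fibres were examined by confocal microscopy (100x oil). Repeated three times.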

A549 [5] = assay: Cell cycle arrest in human A549 cells assessed as accumulation at S phase at 100 uM after 24 hrs using propidium iodide staining by flow cytometry relative to control; assay type: functional; summary of the method: as §1
A549 [6] = assay: Induction of apoptosis in human A549 cells at 50 uM after 24 to 72 hrs using annexin V and propidium iodide staining by flow cytometry; assay type: functional, cell-based
Summary of the method: (§3)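 A549 cells were seeded and, the next day, treated in complete medium at 0, 50 or 100 µM for 24, 48 and 72 h. Cells were collected and washed twice with DPBS, then stained with an annexin V-FITC/propidium iodide kit. Annexin V-positive cells were quantified by flow cytometry. Triplicate, repeated three times.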

A549 [7] = assay: Induction of apoptosis in human A549 cells at 100 uM after 24 to 72 hrs using annexin V and propidium iodide staining by flow cytometry; assay type: functional, cell-based; summary of the method: as §3
A549 [8] = assay: Inhibition of human A549 cell migration at 100 uM after 24 hrs by wound-healing assay; assay type: functional, cell-based
Summary of the method: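 Confluent A549 monolayers (3 x 10^4 cells seeded overnight, F12K/10% FBS) were scratched with a 200 µl pipette tip and washed. They were incubated at 37 °C in 10% FBS F12K with or without compound, and migration into the wound was photographed at 0 and 24 h.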

A549 [9] = assay: Cell cycle arrest in human A549 cells assessed as accumulation at G2/M phase at 50 uM after 24 hrs using propidium iodide staining by flow cytometry relative to control; assay type: functional; summary of the method: as §1
A549 [10] = assay: Cell cycle arrest in human A549 cells assessed as accumulation at G2/M phase at 100 uM after 24 hrs using propidium iodide staining by flow cytometry relative to control; assay type: functional; summary of the method: as §1
A549 [11] = assay: Effect on surface oligosaccharide expression in human A549 cells assessed as inhibition of binding of L-PHA-[…] to cell surface at 50 uM after 24 hrs by flow cytometry; assay type: functional, cell-based
A549 [12] = assay: Inhibition of human A549 cell migration assessed as prevention of actin stress fibre formation at 100 uM after 24 hrs by TRITC-phalloidin staining; assay type: functional, cell-based; summary of the method: as §2
A549 [13] = assay: Cell cycle arrest in human A549 cells assessed as accumulation at S phase at 50 uM after 24 hrs using propidium iodide staining by flow cytometry relative to control; assay type: functional; summary of the method: as §1
A549 [14] = assay: Cell cycle arrest in human A549 cells assessed as accumulation at G1 phase at 100 uM after 24 hrs using propidium iodide staining by flow cytometry relative to control; assay type: functional; summary of the method: as §1

For `C#Cc1cccc(OCCCCCCCCN2C[C@H](O)[C@@H](O)[C@H](O)[C@H]2CO)c1`, the Activity (A549 [1]) was 77.69%, the IC50 (A549 [2]) was 51.2 µM and the Activity (A549 [3]) was “Active”. The inhibition (A549 [4]) was “Active”, the Activity (A549 [5]) was 4.85% and the Activity (A549 [6]) was “Active”. For the same compound, the Activity (A549 [7]) was “Active”, the inhibition (A549 [8]) was “Active” and the Activity (A549 [9]) was 9.97%. For the same compound, the Activity (A549 [10]) was 5.44%, the inhibition (A549 [11]) was “Active” and the inhibition (A549 [12]) was “Active”. The Activity (A549 [13]) was 13.93% and the Activity (A549 [14]) was 89.1%.

For `C#Cc1cccc(OC)c1`, the IC50 (A549 [2]) was greater than 1000 µM and the inhibition (A549 [8]) was “inactive”.

With `OC[C@H]1NC[C@H](O)[C@@H](O)[C@@H]1O` [DUVOGLUSTAT] the IC50 (A549 [2]) was greater than 1000 µM, the inhibition (A549 [8]) was “inactive” and the inhibition (A549 [11]) was “Active”.
